Measurements: ChEMBL document CHEMBL1121762, “2-(Isoxazolylethenyl)phenoxypropanolamines: a new class of beta-receptor antagonists with antihypertensive activity” (1981)

Columns and labels:
Type in all cases: functional
[1] = test system: Rattus norvegicus; assay: Relative potency required for inhibition of isoproterenol-induced tachycardia in pithed rat after intravenous administration
Outline: (§1)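 Male Sprague-Dawley rats, 200-240 g, anesthetized with amobarbital 120 mg/kg ip, pithed and ventilated via tracheal cannula; groups of two to five. Isoproterenol 0.1 μg/kg iv given before and 5 min after iv compound; heart rate by rate meter. ED50 = dose halving tachycardia; 95% confidence limits; relative potency vs labetalol (=1.0).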

[2] = test system: Rattus norvegicus; assay: Relative potency required for antihypertensive activity in spontaneous hypertensive rats after oral administration
Outline: (§2)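 Male SH rats (Okamoto strain), 250-380 g, groups of four to eight, dosed orally. Systolic pressure by tail cuff at 35 °C ambient, before and 2 h after dosing. ED20 = dose lowering systolic pressure 20%, corrected for placebo controls; from log dose vs Δ% regression; relative potency vs labetalol (=1.0).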

[3] = test system: Rattus norvegicus; assay: Dose required for hypotensive activity in anesthetized rat after intravenous administration
Outline: (§3)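 Male Sprague-Dawley rats, 230-280 g, anesthetized with urethane 1.78 g/kg ip; groups of two to five. Compound given iv. Mean carotid arterial pressure recorded by transducer. ED20 = dose lowering mean carotid pressure by 20%; 95% confidence limits; relative potency versus labetalol (=1.0).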

[4] = test system: Rattus norvegicus; assay: Relative potency required for hypotensive activity in anesthetized rat; outline: as §3
[5] = test system: Rattus norvegicus; assay: Dose required for antihypertensive activity in spontaneous hypertensive rats after oral administration; outline: as §2
[6] = test system: Rattus norvegicus; assay: Dose required for inhibition of isoproterenol-induced tachycardia in pithed rat after intravenous administration; outline: as §1
[7] = test system: Rattus norvegicus; assay: Dose required for inhibition of L-phenylephrine-induced pressor response in pithed rats after intravenous administration
Outline: (§4)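 Pithed male Sprague-Dawley rats, 200-240 g, amobarbital 120 mg/kg ip, artificially ventilated; three to five per dose. l-Phenylephrine 1.47 μg/kg iv before and 5 min after iv compound; carotid pressure recorded. ED50 = dose halving phenylephrine pressor rise; 95% confidence limits; relative potency vs labetalol (=1.0).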

[8] = organism: Rattus norvegicus; assay: Relative potency required for inhibition of L-phenylephrine-induced pressor response in pithed rats; outline: as §4
[9] = test system: Rattus norvegicus; assay: Dose of compound required for hypotensive activity in anesthetized rat; outline: as §3

| Compound | Relative potency [1] | Relative potency [2] | ED20 [3] [mg/kg] | Relative potency [4] | ED20 [5] [mg/kg] | ED50 [6] [mg/kg] | ED50 [7] [mg/kg] | Relative potency [8] | ED20 [9] [mg/kg] |
| --- | --- | --- | --- | --- | --- | --- | --- | --- | --- |
| COc1ccc(CCC(C)(C)NCC(O)COc2ccccc2/C=C/c2cc(C)no2)cc1 (stereo not given) | ~0.7 | ~2.2 | ~1 | ~5.2 | ~21.5 | ~0.215 | – | – | – |
| Cc1cc(/C=C/c2ccccc2OCC(O)CNC(C)CCc2ccc(O)cc2)on1 (stereo not given) | 12.7 | ~1 | 0.49 | 10.6 | ~46.4 | 0.011 | – | – | – |
| Cc1noc(/C=C/c2ccccc2OCC(O)CNC(C)(C)C)c1[N+](=O)[O-] (stereo not given) | ~2.1 | – | ~1 | ~5.2 | > 21.5 | ~0.0681 | – | – | – |
| Cc1noc(/C=C/c2ccccc2OCC(O)CNC(C)(C)C)c1C (stereo not given) | ~6.5 | – | ~0.68 | ~7.6 | > 21.5 | ~0.0215 | – | – | – |
| Cc1cc(/C=C/c2ccccc2OCC(O)CNC(C)CCc2ccccc2)on1 (stereo not given) | ~3 | ~1 | ~1 | ~5.2 | ~46.4 | ~0.0464 | – | – | – |
| COc1ccc(CC(C)NCC(O)COc2ccccc2/C=C/c2cc(C)no2)cc1OC (stereo not given) | ~3 | – | ~2.15 | ~2.4 | > 21.5 | ~0.464 | – | – | – |
| Cc1cc(/C=C/c2ccccc2OCC(O)CNC(C)C)on1 (stereo not given) | 23.3 | – | ~0.65 | 8 | > 21.5 | 0.006 | – | – | – |
| Cc1noc(/C=C/c2ccccc2OCC(O)CNC(C)(C)C)c1Cl (stereo not given) | 10 | – | ~1 | ~5.2 | > 21.5 | 0.014 | – | – | – |
| Cc1cc(/C=C/c2ccccc2OCC(O)CNC(C)(C)CCc2ccc(O)cc2)on1 (stereo not given) | ~6.5 | ~2.2 | ~1 | ~5.2 | ~21.5 | ~0.0215 | – | – | – |
| Cc1cc(/C=C/c2ccccc2OCC(O)CNC2CC2)on1 (stereo not given) | 15.4 | ~2.2 | ~1.47 | ~3.5 | ~21.5 | 0.0091 | 0.63 | 0.8 | – |
| CC(C)NCC(O)COc1ccccc1/C=C/c1cc(Cl)no1 (stereo not given) | 3 | – | – | 7.6 | > 21.5 | 0.0464 | – | – | 0.68 |
| COCc1cc(/C=C/c2ccccc2OCC(O)CNC2CC2)on1 (stereo not given) | ~14 | ~4.8 | ~1 | ~5.2 | ~10 | ~0.01 | 0.73 | 0.6 | – |
| CCc1cc(/C=C/c2ccccc2OCC(O)CNC(C)C)on1.Cl (stereo not given) | ~6.5 | 5.1 | 0.41 | 12.7 | 9.38 | ~0.0215 | – | – | – |
| Cc1cc(/C=C/c2ccccc2OCC(O)CNC(C)(C)C)on1.Cl (stereo not given) | 15.9 | 3.3 | 0.4 | 13 | 14.5 | 0.0088 | 0.12 | 3.9 | – |
| Cc1cc(C=Cc2ccccc2OCC(O)CNC(C)(C)C)no1.Cl (stereo not given) | 10.8 | ~2.2 | ~2.15 | ~2.4 | ~21.5 | 0.013 | – | – | – |
| CCc1cc(/C=C/c2ccccc2OCC(O)CNC(C)(C)C)on1.Cl (stereo not given) | ~6.5 | – | 0.93 | 5.6 | > 21.5 | ~0.0215 | – | – | – |
| COCc1cc(/C=C/c2ccccc2OCC(O)CNC(C)C)on1.Cl (stereo not given) | 21.9 | 2.6 | ~1 | ~5.2 | 18.2 | 0.0064 | 0.61 | 0.8 | – |
| COCc1cc(/C=C/c2ccccc2OCC(O)CNC(C)(C)C)on1.Cl (stereo not given) | 18.9 | ~2.2 | ~0.8 | ~6.5 | ~21.5 | 0.0074 | 0.21 | 2.2 | – |
| C#CC(C)(C)NCC(O)COc1ccccc1/C=C/c1cc(C)no1.Cl (stereo not given) | ~2.1 | ~1 | ~1.25 | 4.2 | ~46.4 | ~0.0681 | – | – | – |
| Cc1cc(/C=C/c2ccccc2OCC(O)CNC(C)C)no1.Cl (stereo not given) | 41.2 | 1 | ~2.15 | ~2.4 | ~46.4 | 0.0034 | – | – | – |
| CC(C)(C)NCC(O)COc1ccccc1/C=C/c1cc(C(C)(C)C)no1.Cl (stereo not given) | ~6.5 | – | > 1 | – | > 46.4 | ~0.0215 | – | – | – |
| CC(CCc1ccccc1)NCC(O)c1ccc(O)c(C(N)=O)c1 (stereo not given) [LABETALOL] | 1 | 1 | 5.2 | 1 | 47.7 | 0.14 | 0.47 | 1 | – |
